According to EPA's CvTdb concentration-time database:

How the values were obtained:
Rat [1] = assay: concentration in brain after dosing; settings: 0.5 h; dosed: 2-Methyltetrahydrofuran; 40 mg/kg; iv; Male; Harlan Sprague Dawley
Rat [2] = assay: concentration in plasma after dosing; settings: 6 h; dosed: 2-Methyltetrahydrofuran; 40 mg/kg; iv; Male; Harlan Sprague Dawley
Rat [3] = assay: concentration in plasma after dosing; settings: 0.5 h; dosed: 2-Methyltetrahydrofuran; 40 mg/kg; iv; Male; Harlan Sprague Dawley
Rat [4] = assay: concentration in brain after dosing; settings: 0.75 h; dosed: 2-Methyltetrahydrofuran; 40 mg/kg; iv; Male; Harlan Sprague Dawley
Rat [5] = assay: concentration in plasma after dosing; settings: 4 h; dosed: 2-Methyltetrahydrofuran; 40 mg/kg; iv; Female; Harlan Sprague Dawley
Rat [6] = assay: concentration in plasma after dosing; settings: 2 h; dosed: 2-Methyltetrahydrofuran; 40 mg/kg; iv; Female; Harlan Sprague Dawley
rat [7] = assay: amount in urine after dosing (umol); settings: inhalation, duration: 4 hr, F344 (Harlan Winkelmann)
human = assay: concentration in blood after dosing; settings: dosed: trichloroethylene, 100 ppm, inhalation, duration: 4 hr, person
Procedure, shortened: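 Data points giving concentration or amount against time came from published in vivo toxicokinetic studies and from two structured collections. PubMed searching, classifier screening and manual review located the studies. Most points were digitised from plot screenshots using WebPlotDigitizer, the rest were copied from tables, and all keep their reported units.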

rat [8] = assay: concentration in blood after dosing; negative times count back from the end of exposure; settings: dosed: trichloroethylene, 50 ppm, inhalation, duration: 4 hr, male, Sprague Dawley
Rat [9] = assay: concentration in kidney after dosing; settings: 1 h; dosed: Perfluorohexanoic Acid; 80 mg/kg; oral; Female; Harlan Sprague Dawley
Rat [10] = assay: concentration in plasma after dosing; settings: 1 h; dosed: Perfluorohexanoic Acid; 80 mg/kg; oral; Male; Harlan Sprague Dawley
Rat [11] = assay: concentration in liver after dosing; settings: 1 h; dosed: Perfluorohexanoic Acid; 80 mg/kg; oral; Female; Harlan Sprague Dawley
Rat [12] = assay: concentration in plasma after dosing; settings: 0.75 h; dosed: Perfluorohexanoic Acid; 40 mg/kg; iv; Male; F344
Rat [13] = assay: concentration in plasma after dosing; settings: 1.5 h; dosed: Perfluorohexanoic Acid; 40 mg/kg; iv; Male; F344
Rat [14] = assay: concentration in plasma after dosing; settings: 15 h; dosed: Gemfibrozil; 4.29 mg/kg; oral; Male; Sprague-Dawley
Rat [15] = assay: concentration in plasma after dosing; settings: 1 h; dosed: Gemfibrozil; 100 mg/kg; oral; Male; Sprague-Dawley
Rat [16] = assay: concentration in brain after dosing; settings: 3360 h; dosed: Perfluorooctane Sulfonate; 20 mg/kg; oral; Male; Harlan Sprague Dawley
Rat [17] = assay: concentration in kidney after dosing; settings: 6 h; dosed: Perfluorooctane Sulfonate; 2 mg/kg; oral; Female; Harlan Sprague Dawley
Rat [18] = assay: concentration in liver after dosing; settings: 864 h; dosed: Perfluorooctane Sulfonate; 2 mg/kg; oral; Female; Harlan Sprague Dawley
Rat [19] = assay: concentration in plasma after dosing; settings: 3360 h; dosed: Perfluorooctane Sulfonate; 2 mg/kg; oral; Female; Harlan Sprague Dawley
Rat [20] = assay: concentration in plasma after dosing; settings: 24 h; dosed: Perfluorooctane Sulfonate; 2 mg/kg; oral; Female; Harlan Sprague Dawley
Rat [21] = assay: concentration in kidney after dosing; settings: 1848 h; dosed: Perfluorooctane Sulfonate; 20 mg/kg; oral; Male; Harlan Sprague Dawley
Rat [22] = assay: concentration in kidney after dosing; settings: 1848 h; dosed: Perfluorooctane Sulfonate; 20 mg/kg; oral; Female; F344
Rat [23] = assay: concentration in liver after dosing; settings: 3360 h; dosed: Perfluorooctane Sulfonate; 2 mg/kg; oral; Female; Harlan Sprague Dawley
Rat [24] = assay: concentration in plasma after dosing; settings: dosed: Perfluorooctane Sulfonate, 2 mg/kg, iv, Male, F344
Rat [25] = assay: concentration in liver after dosing; settings: 864 h; dosed: Perfluorooctane Sulfonate; 20 mg/kg; oral; Male; Harlan Sprague Dawley
Rat [26] = assay: concentration in plasma after dosing; settings: dosed: Fluorotelomer alcohol 8+2, 12 mg/kg, oral, Male, Harlan Sprague Dawley
Rat [27] = assay: concentration in plasma after dosing; settings: dosed: 678-39-7, 12 mg/kg, iv, Male, F344
Rat [28] = assay: concentration in plasma after dosing; settings: 0.25 h; dosed: 678-39-7; 12 mg/kg; iv; Male; F344
Rat [29] = assay: concentration in brain after dosing; settings: 3 h; dosed: Fluorotelomer alcohol 8+2; 80 mg/kg; oral; Female; Harlan Sprague Dawley

CC1CCCO1 (stereo unspecified) [2-Methyltetrahydrofuran]
concentration in brain (Rat [1]): 16200 ng/mL
concentration in plasma (Rat [2]): 29.7 ng/mL
concentration in plasma (Rat [3]): 25100 ng/mL
concentration in brain (Rat [4]): 15400 ng/mL
concentration in plasma (Rat [5]): 245 ng/mL
concentration in plasma (Rat [6]): 9860 ng/mL

CC(C)(O)C(=O)O [2-hydroxyisobutyrate]
amount in urine (rat [7]; 5.92 h, dosed: ethyl tert-butyl ether, 4.5 ppm): 0.229
amount in urine (rat [7]; 5.923 h, dosed: methyl tert-butyl ether, 38.7 ppm): 1.23
amount in urine (rat [7]; 5.99 h, dosed: ethyl tert-butyl ether, 40.6 ppm): 1.23
amount in urine (rat [7]; 11.86 h, dosed: ethyl tert-butyl ether, 4.5 ppm): 0.657
amount in urine (rat [7]; 11.94 h, dosed: ethyl tert-butyl ether, 40.6 ppm): 3.65
amount in urine (rat [7]; 11.94 h, dosed: methyl tert-butyl ether, 38.7 ppm): 6.37
amount in urine (rat [7]; 11.97 h, dosed: methyl tert-butyl ether, 4.5 ppm): 0.837
amount in urine (rat [7]; 17.79 h, dosed: ethyl tert-butyl ether, 4.5 ppm): 1.03
amount in urine (rat [7]; 17.99 h, dosed: methyl tert-butyl ether, 38.7 ppm): 2.57
amount in urine (rat [7]; 18.01 h, dosed: methyl tert-butyl ether, 4.5 ppm): 0.625
amount in urine (rat [7]; 18.03 h, dosed: ethyl tert-butyl ether, 40.6 ppm): 5.39
amount in urine (rat [7]; 23.79 h, dosed: ethyl tert-butyl ether, 4.5 ppm): 0.405
amount in urine (rat [7]; 23.95 h, dosed: methyl tert-butyl ether, 4.5 ppm): 0.205
amount in urine (rat [7]; 23.95 h, dosed: methyl tert-butyl ether, 38.7 ppm): 0.915
amount in urine (rat [7]; 23.98 h, dosed: ethyl tert-butyl ether, 40.6 ppm): 0.922
amount in urine (rat [7]; 29.73 h, dosed: ethyl tert-butyl ether, 4.5 ppm): 0.355
amount in urine (rat [7]; 29.93 h, dosed: ethyl tert-butyl ether, 40.6 ppm): 0.521
amount in urine (rat [7]; 29.93 h, dosed: methyl tert-butyl ether, 38.7 ppm): 0.315
amount in urine (rat [7]; 29.96 h, dosed: methyl tert-butyl ether, 4.5 ppm): 0.239

ClC=C(Cl)Cl [trichloroethylene]
concentration in blood (human; 0 h): 13000 nM
concentration in blood (human; 0.17 h): 4900 nM
concentration in blood (human; 0.5 h): 3280 nM
concentration in blood (human; 1 h): 2200 nM
concentration in blood (human; 1.5 h): 1680 nM
concentration in blood (human; 2 h): 1340 nM
concentration in blood (human; 3 h): 1070 nM
concentration in blood (human; 4 h): 865 nM
concentration in blood (human; 6 h): 583 nM
concentration in blood (human; 8 h): 392 nM
concentration in blood (human; 10 h): 259 nM
concentration in blood (rat [8]; 0.2317 h): 2420 ng/mL
concentration in blood (rat [8]; 0.4119 h): 1510 ng/mL
concentration in blood (rat [8]; 0.9932 h): 820 ng/mL
concentration in blood (rat [8]; 1.803 h): 370 ng/mL
concentration in blood (rat [8]; 3.975 h): 289 ng/mL
concentration in blood (rat [8]; -6 s, during exposure): 2790 ng/mL
concentration in blood (rat [8]; -1.012 h, during exposure): 2670 ng/mL
concentration in blood (rat [8]; -1.999 h, during exposure): 2680 ng/mL
concentration in blood (rat [8]; -3.024 h, during exposure): 1360 ng/mL
concentration in blood (rat [8]; -3.423 h, during exposure): 1890 ng/mL

O=C(O)C(F)(F)C(F)(F)C(F)(F)C(F)(F)C(F)(F)F [Perfluorohexanoic Acid]
concentration in kidney (Rat [9]): 76600 ng/g
concentration in plasma (Rat [10]): 152000 ng/mL
concentration in liver (Rat [11]): 41600 ng/g
concentration in plasma (Rat [12]): 18600 ng/mL
concentration in plasma (Rat [13]): 8490 ng/mL

Cc1ccc(C)c(OCCCC(C)(C)C(=O)O)c1 [Gemfibrozil]
concentration in plasma (Rat [14]): 131 ng/mL
concentration in plasma (Rat [15]): 57500 ng/mL

O=S(=O)([O-])C(F)(F)C(F)(F)C(F)(F)C(F)(F)C(F)(F)C(F)(F)C(F)(F)C(F)(F)F [Perfluorooctane Sulfonate]
concentration in brain (Rat [16]): 1260 ng/g
concentration in kidney (Rat [17]): 8350 ng/g
concentration in liver (Rat [18]): 9930 ng/g
concentration in plasma (Rat [19]): 428 ng/mL
concentration in plasma (Rat [20]): 5040 ng/mL
concentration in kidney (Rat [21]): 4810 ng/g
concentration in kidney (Rat [22]): 22700 ng/g
concentration in liver (Rat [23]): 1350 ng/g
concentration in plasma (Rat [24]; 12 h): 4020 ng/mL
concentration in plasma (Rat [24]; 1200 h): 875 ng/mL
concentration in liver (Rat [25]): 97500 ng/g

O=C(O)CCC(F)(F)C(F)(F)C(F)(F)C(F)(F)C(F)(F)C(F)(F)C(F)(F)F [Fluorotelomer acid 7+3]
concentration in plasma (Rat [26]; 1 h): 650 ng/mL
concentration in plasma (Rat [26]; 24 h): 210 ng/mL
concentration in plasma (Rat [27]; 1 h): 502 ng/mL
concentration in plasma (Rat [27]; 6 h): 706 ng/mL
concentration in plasma (Rat [28]): 51.7 ng/mL
concentration in brain (Rat [29]): 1310 ng/g

CC(O)C(C)(C)O (stereo unspecified) [2-methyl-2,3-butanediol]
amount in urine (rat [7]; 5.961 h, dosed: tert-amyl methyl ether, 38.4 ppm): 1.13
amount in urine (rat [7]; 5.981 h, dosed: tert-amyl methyl ether, 3.8 ppm): 0.237
amount in urine (rat [7]; 11.86 h, dosed: tert-amyl methyl ether, 3.8 ppm): 0.262
amount in urine (rat [7]; 12.08 h, dosed: tert-amyl methyl ether, 38.4 ppm): 2.25
amount in urine (rat [7]; 17.94 h, dosed: tert-amyl methyl ether, 3.8 ppm): 0.179
amount in urine (rat [7]; 17.94 h, dosed: tert-amyl methyl ether, 38.4 ppm): 1.18
amount in urine (rat [7]; 23.82 h, dosed: tert-amyl methyl ether, 3.8 ppm): 0.0479
amount in urine (rat [7]; 23.95 h, dosed: tert-amyl methyl ether, 38.4 ppm): 0.366
amount in urine (rat [7]; 29.9 h, dosed: tert-amyl methyl ether, 3.8 ppm): 0.0229
amount in urine (rat [7]; 29.96 h, dosed: tert-amyl methyl ether, 38.4 ppm): 0.165
amount in urine (rat [7]; 35.73 h, dosed: tert-amyl methyl ether, 3.8 ppm): 0.0302
amount in urine (rat [7]; 36.08 h, dosed: tert-amyl methyl ether, 38.4 ppm): 0.225
amount in urine (rat [7]; 41.81 h, dosed: tert-amyl methyl ether, 3.8 ppm): 0.024
amount in urine (rat [7]; 41.88 h, dosed: tert-amyl methyl ether, 38.4 ppm): 0.175
amount in urine (rat [7]; 47.74 h, dosed: tert-amyl methyl ether, 3.8 ppm): 0.0115
amount in urine (rat [7]; 47.95 h, dosed: tert-amyl methyl ether, 38.4 ppm): 0.084
